In ChEMBL document CHEMBL2062460, “Disubstituted thiourea derivatives and their activity on CNS: synthesis and biological evaluation” (Eur J Med Chem, 2012):
≈ marks a conversion by molar mass, not a printed value. Calls of active or inactive are those of the source. No cut-off for these calls is given here.

Tests used:
Bacillus subtilis = experiment: Antibacterial activity against Bacillus subtilis ATCC 6633 at 400 ug/disc after 18 hrs by disc diffusion method; type: functional; conditions: ATCC 6633, 18 h, read-out: DIZ
Procedure, shortened: (§1)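 Disc diffusion per CLSI on Mueller–Hinton II agar; 9 mm paper discs loaded from methanol or DMSO solutions to 400 µg per disc, dried; growth inhibition zone diameter read after 18 h at 35 °C.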

[1] = test system: Staphylococcus epidermidis; experiment: Antibacterial activity against Staphylococcus epidermidis ATCC 12228 at 400 ug/disc after 18 hrs by disc diffusion method; type: functional; conditions: ATCC 12228, 18 h, read-out: DIZ; procedure, shortened: as §1
Enterococcus hirae = experiment: Antibacterial activity against Enterococcus hirae ATCC 10541 at 400 ug/disc after 18 hrs by disc diffusion method; type: functional; procedure, shortened: as §1
Staphylococcus aureus [2] = experiment: Antibacterial activity against Staphylococcus aureus ATCC 25923 at 400 ug/disc after 18 hrs by disc diffusion method; type: functional; conditions: ATCC 25923, 18 h, read-out: DIZ; procedure, shortened: as §1
Staphylococcus aureus [3] = experiment: Antibacterial activity against Staphylococcus aureus ATCC 29213 at 400 ug/disc after 18 hrs by disc diffusion method; type: functional; conditions: ATCC 29213, 18 h, read-out: DIZ; procedure, shortened: as §1
Bacillus cereus = experiment: Antibacterial activity against Bacillus cereus ATCC 11778 at 400 ug/disc after 18 hrs by disc diffusion method; type: functional; conditions: ATCC 11778, 18 h, read-out: DIZ; procedure, shortened: as §1
Micrococcus luteus [4] = experiment: Antibacterial activity against Micrococcus luteus ATCC 9341 at 400 ug/disc after 18 hrs by disc diffusion method; type: functional; conditions: ATCC 9341, 18 h, read-out: DIZ; procedure, shortened: as §1
Escherichia coli = experiment: Antibacterial activity against Escherichia coli ATCC 10538 at 400 ug/disc after 18 hrs by disc diffusion method; type: functional, organism-based; procedure, shortened: as §1
Proteus vulgaris = experiment: Antibacterial activity against Proteus vulgaris NCTC 4635 at 400 ug/disc after 18 hrs by disc diffusion method; type: functional, organism-based; procedure, shortened: as §1
[5] = test system: Bordetella bronchiseptica; experiment: Antibacterial activity against Bordetella bronchiseptica ATCC 4617 at 400 ug/disc after 18 hrs by disc diffusion method; type: functional, organism-based; procedure, shortened: as §1
Candida albicans = experiment: Antifungal activity against Candida albicans ATCC 90028 at 400 ug/disc after 18 hrs by disc diffusion method; type: functional, organism-based
Procedure, shortened: (§2)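 Yeasts tested by disc diffusion (CLSI) on RPMI agar with 2% glucose; 9 mm paper discs bearing 400 µg compound from methanol or DMSO solution; inhibition zone diameter read after 18 h at 35 °C.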

Candida parapsilosis = experiment: Antifungal activity against Candida parapsilosis ATCC 22019 at 400 ug/disc after 18 hrs by disc diffusion method; type: functional, organism-based; procedure, shortened: as §2
Staphylococcus aureus [6] = experiment: Antibacterial activity against Staphylococcus aureus NCTC 4163 after 18 hrs by twofold serial agar dilution technique; type: functional; conditions: NCTC 4163, 18 h
Procedure, shortened: (§3)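 Twofold serial agar dilution on Mueller–Hinton II agar, following CLSI guidelines. Compounds were dissolved in methanol or DMSO and tested at final agar concentrations of 3.125–400 µg/mL. Final inoculum was 10^4 CFU/mL.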

Staphylococcus aureus [7] = experiment: Antibacterial activity against Staphylococcus aureus ATCC 25923 after 18 hrs by twofold serial agar dilution technique; type: functional; conditions: ATCC 25923, 18 h; procedure, shortened: as §3
Staphylococcus aureus [8] = experiment: Antibacterial activity against Staphylococcus aureus ATCC 29213 after 18 hrs by twofold serial agar dilution technique; type: functional; conditions: ATCC 29213, 18 h; procedure, shortened: as §3
[9] = test system: Staphylococcus epidermidis; experiment: Antibacterial activity against Staphylococcus epidermidis ATCC 12228 after 18 hrs by twofold serial agar dilution technique; type: functional; conditions: ATCC 12228, 18 h; procedure, shortened: as §3
Micrococcus luteus [10] = experiment: Antibacterial activity against Micrococcus luteus ATCC 10240 after 18 hrs by twofold serial agar dilution technique; type: functional; conditions: ATCC 10240, 18 h
Staphylococcus aureus [11] = experiment: Antibacterial activity against methicillin-susceptible Staphylococcus aureus clinical isolate 256/08 after 18 hrs by twofold serial agar dilution technique; type: functional; conditions: clinical isolate 256/08, 18 h
Procedure, shortened: (§4)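 Clinical isolates came from patients in Warsaw Medical University Hospitals and were classed as methicillin-susceptible or -resistant. MIC was determined by twofold serial agar dilution on Mueller–Hinton II agar (CLSI), 3.125–400 µg/mL in agar, with compounds in methanol or DMSO. Inoculum was 10^4 CFU/mL and plates were read after 18 h at 35 °C.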

Staphylococcus aureus [12] = experiment: Antibacterial activity against methicillin-susceptible Staphylococcus aureus clinical isolate 261/08 after 18 hrs by twofold serial agar dilution technique; type: functional; conditions: clinical isolate 261/08, 18 h; procedure, shortened: as §4
Staphylococcus aureus [13] = experiment: Antibacterial activity against methicillin-susceptible Staphylococcus aureus clinical isolate 268/08 after 18 hrs by twofold serial agar dilution technique; type: functional; conditions: clinical isolate 268/08, 18 h; procedure, shortened: as §4
Staphylococcus aureus [14] = experiment: Antibacterial activity against methicillin-susceptible Staphylococcus aureus clinical isolate 338/08 after 18 hrs by twofold serial agar dilution technique; type: functional; conditions: clinical isolate 338/08, 18 h; procedure, shortened: as §4
Staphylococcus aureus [15] = experiment: Antibacterial activity against methicillin-susceptible Staphylococcus aureus clinical isolate 339/09 after 18 hrs by twofold serial agar dilution technique; type: functional; conditions: clinical isolate 339/09, 18 h; procedure, shortened: as §4
Staphylococcus aureus [16] = experiment: Antibacterial activity against methicillin-susceptible Staphylococcus aureus clinical isolate 367/09 after 18 hrs by twofold serial agar dilution technique; type: functional; conditions: clinical isolate 367/09, 18 h; procedure, shortened: as §4
Staphylococcus aureus [17] = experiment: Antibacterial activity against methicillin-susceptible Staphylococcus aureus clinical isolate 369/09 after 18 hrs by twofold serial agar dilution technique; type: functional; conditions: clinical isolate 369/09, 18 h; procedure, shortened: as §4
Staphylococcus aureus [18] = experiment: Antibacterial activity against methicillin-susceptible Staphylococcus aureus clinical isolate 372/09 after 18 hrs by twofold serial agar dilution technique; type: functional; conditions: clinical isolate 372/09, 18 h; procedure, shortened: as §4
Staphylococcus aureus [19] = experiment: Antibacterial activity against methicillin-resistant Staphylococcus aureus clinical isolate 275/08 after 18 hrs by twofold serial agar dilution technique; type: functional; conditions: clinical isolate 275/08, 18 h; procedure, shortened: as §4
Staphylococcus aureus [20] = experiment: Antibacterial activity against methicillin-resistant Staphylococcus aureus clinical isolate 277/08 after 18 hrs by twofold serial agar dilution technique; type: functional; conditions: clinical isolate 277/08, 18 h; procedure, shortened: as §4
Staphylococcus aureus [21] = experiment: Antibacterial activity against methicillin-resistant Staphylococcus aureus clinical isolate 306/08 after 18 hrs by twofold serial agar dilution technique; type: functional; conditions: clinical isolate 306/08, 18 h; procedure, shortened: as §4
Staphylococcus aureus [22] = experiment: Antibacterial activity against methicillin-resistant Staphylococcus aureus clinical isolate 309/08 after 18 hrs by twofold serial agar dilution technique; type: functional; conditions: clinical isolate 309/08, 18 h; procedure, shortened: as §4
Staphylococcus aureus [23] = experiment: Antibacterial activity against methicillin-resistant Staphylococcus aureus clinical isolate 356/09 after 18 hrs by twofold serial agar dilution technique; type: functional; conditions: clinical isolate 356/09, 18 h; procedure, shortened: as §4
Staphylococcus aureus [24] = experiment: Antibacterial activity against methicillin-resistant Staphylococcus aureus clinical isolate 376/09 after 18 hrs by twofold serial agar dilution technique; type: functional; conditions: clinical isolate 376/09, 18 h; procedure, shortened: as §4
[25] = test system: Staphylococcus epidermidis; experiment: Antibacterial activity against methicillin-resistant Staphylococcus epidermidis clinical isolate 311/08 after 18 hrs by twofold serial agar dilution technique; type: functional; conditions: clinical isolate 311/08, 18 h; procedure, shortened: as §4
[26] = test system: Staphylococcus epidermidis; experiment: Antibacterial activity against methicillin-resistant Staphylococcus epidermidis clinical isolate 315/08 after 18 hrs by twofold serial agar dilution technique; type: functional; conditions: clinical isolate 315/08, 18 h; procedure, shortened: as §4
[27] = test system: Staphylococcus epidermidis; experiment: Antibacterial activity against methicillin-resistant Staphylococcus epidermidis clinical isolate 316/08 after 18 hrs by twofold serial agar dilution technique; type: functional; conditions: clinical isolate 316/08, 18 h; procedure, shortened: as §4
[28] = test system: Staphylococcus epidermidis; experiment: Antibacterial activity against methicillin-resistant Staphylococcus epidermidis clinical isolate 340/09 after 18 hrs by twofold serial agar dilution technique; type: functional; conditions: clinical isolate 340/09, 18 h; procedure, shortened: as §4
[29] = Cytotoxicity against human MT4 cells after 96 hrs by MTT assay; type: cell-based

| SMILES | zone of inhibition at 400 µg/disc (Bacillus subtilis) | zone of inhibition at 400 µg/disc [1] | zone of inhibition at 400 µg/disc (Staphylococcus aureus [2]) | zone of inhibition at 400 µg/disc (Staphylococcus aureus [3]) | zone of inhibition at 400 µg/disc (Bacillus cereus) | zone of inhibition at 400 µg/disc (Micrococcus luteus [4]) | diameter of the inhibition zone (DIZ) (Escherichia coli) | diameter of the inhibition zone (DIZ) (Proteus vulgaris) | diameter of the inhibition zone (DIZ) [5] | diameter of the inhibition zone (DIZ) (Candida albicans) | diameter of the inhibition zone (DIZ) (Candida parapsilosis) | MIC (Staphylococcus aureus [6]) | MIC (Staphylococcus aureus [7]) | MIC (Staphylococcus aureus [8]) | MIC [9] | MIC (Micrococcus luteus [10]) | MIC (Staphylococcus aureus [11]) | MIC (Staphylococcus aureus [12]) | MIC (Staphylococcus aureus [13]) | MIC (Staphylococcus aureus [14]) | other results |
| --- | --- | --- | --- | --- | --- | --- | --- | --- | --- | --- | --- | --- | --- | --- | --- | --- | --- | --- | --- | --- | --- |
| S=C(Nc1nc[nH]n1)Nc1ccccc1Br | 17 mm | 12 mm | 13 mm | 12 mm | 12 mm | 16 mm | inactive | inactive | inactive | inactive | inactive | 50 µg/mL (≈ 168 µM) | 50 µg/mL (≈ 168 µM) | 50 µg/mL (≈ 168 µM) | 25 µg/mL (≈ 83.8 µM) | 6.25 µg/mL (≈ 21 µM) | 50 µg/mL (≈ 168 µM) | 50 µg/mL (≈ 168 µM) | 50 µg/mL (≈ 168 µM) | 50 µg/mL (≈ 168 µM) | zone of inhibition at 400 µg/disc (Enterococcus hirae; ATCC 10541, 18 h, read-out: DIZ): 13 mm; MIC (Staphylococcus aureus [15]): 50 µg/mL (≈ 168 µM); MIC (Staphylococcus aureus [16]): 50 µg/mL (≈ 168 µM); MIC (Staphylococcus aureus [17]): 50 µg/mL (≈ 168 µM); MIC (Staphylococcus aureus [18]): 50 µg/mL (≈ 168 µM); MIC (Staphylococcus aureus [19]): 100 µg/mL (≈ 335 µM); MIC (Staphylococcus aureus [20]): 50 µg/mL (≈ 168 µM); MIC (Staphylococcus aureus [21]): 50 µg/mL (≈ 168 µM); MIC (Staphylococcus aureus [22]): 50 µg/mL (≈ 168 µM); MIC (Staphylococcus aureus [23]): 50 µg/mL (≈ 168 µM); MIC (Staphylococcus aureus [24]): 50 µg/mL (≈ 168 µM); MIC [25]: 100 µg/mL (≈ 335 µM); MIC [26]: 100 µg/mL (≈ 335 µM); MIC [27]: 100 µg/mL (≈ 335 µM); MIC [28]: 50 µg/mL (≈ 168 µM); CC50 at 96 h [29]: > 100 µM |
| Fc1ccccc1NC(=S)Nc1nc[nH]n1 | 20 mm | 11 mm | 19 mm | 12 mm | 11 mm | 24 mm | inactive | inactive | inactive | inactive | inactive | 200 µg/mL (≈ 843 µM) | 200 µg/mL (≈ 843 µM) | 200 µg/mL (≈ 843 µM) | 200 µg/mL (≈ 843 µM) | 100 µg/mL (≈ 421 µM) | > 400 µg/mL | > 400 µg/mL | > 400 µg/mL | > 400 µg/mL | diameter of the inhibition zone (DIZ) (Enterococcus hirae): inactive; MIC (Staphylococcus aureus [15]): > 400 µg/mL; MIC (Staphylococcus aureus [16]): > 400 µg/mL; MIC (Staphylococcus aureus [17]): > 400 µg/mL; MIC (Staphylococcus aureus [18]): > 400 µg/mL; MIC (Staphylococcus aureus [19]): > 400 µg/mL; MIC (Staphylococcus aureus [20]): > 400 µg/mL; MIC (Staphylococcus aureus [21]): > 400 µg/mL; MIC (Staphylococcus aureus [22]): > 400 µg/mL; MIC (Staphylococcus aureus [23]): > 400 µg/mL; MIC (Staphylococcus aureus [24]): > 400 µg/mL |
